This assay addresses Signal transducer and activator of transcription 3 (Homo sapiens, UniProt P40763). In words: Inhibition of IL-6 induced STAT3 transcriptional activity in human HEK293 cells expressing SIE-luc2P preincubated for overnight followed by IL-6 stimulation and measured after 24 hr by Bio-Glo luciferase reagent based microplate reader assay. The procedure, abridged: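 GloResponse SIE-luc2P HEK-293 cells were seeded at 10,000/well and incubated overnight. STAT3 was activated with IL6 (100 ng/ml) for 24 h, then compound was added for 24 h. Bio-Glo luciferase reagent was added and luminescence read after 5 min. IC50 from three independent experiments, mean ± SD.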

This passage reports IC50 results from BindingDB's records for doi:10.1021/acs.jmedchem.0c01897 (University of Michigan, 2021).

Molecules are shown by their SMILES.

Broadly, the IC50 is the concentration needed to halve the response being measured. Lower therefore signals greater potency in that assay.

Chain of Signal transducer and activator of transcription 3 (P40763 whole entry): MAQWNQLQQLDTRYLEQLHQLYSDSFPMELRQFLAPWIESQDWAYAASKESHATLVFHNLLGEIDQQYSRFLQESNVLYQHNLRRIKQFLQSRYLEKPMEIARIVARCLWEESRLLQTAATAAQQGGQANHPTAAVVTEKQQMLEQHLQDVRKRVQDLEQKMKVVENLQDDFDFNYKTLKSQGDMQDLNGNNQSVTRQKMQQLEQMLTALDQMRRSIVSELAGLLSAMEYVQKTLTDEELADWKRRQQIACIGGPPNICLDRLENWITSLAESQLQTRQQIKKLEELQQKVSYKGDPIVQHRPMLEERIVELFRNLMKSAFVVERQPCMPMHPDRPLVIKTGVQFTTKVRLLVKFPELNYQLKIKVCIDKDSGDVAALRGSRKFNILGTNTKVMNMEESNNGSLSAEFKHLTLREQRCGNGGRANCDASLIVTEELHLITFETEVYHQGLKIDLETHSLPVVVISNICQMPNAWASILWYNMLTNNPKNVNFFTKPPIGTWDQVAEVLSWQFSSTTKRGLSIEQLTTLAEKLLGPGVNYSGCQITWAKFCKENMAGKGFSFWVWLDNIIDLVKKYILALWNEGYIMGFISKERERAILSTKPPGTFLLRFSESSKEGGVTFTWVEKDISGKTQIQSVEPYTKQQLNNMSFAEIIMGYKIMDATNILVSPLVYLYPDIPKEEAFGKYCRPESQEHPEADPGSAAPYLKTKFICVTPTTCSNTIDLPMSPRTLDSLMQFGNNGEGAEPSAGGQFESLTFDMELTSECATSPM

`Cc1ncsc1-c1ccc(CNC(=O)[C@@H]2C[C@@H](O)CN2C(=O)[C@@H](NC(=O)COCCOCCNC(=O)c2cc3c(o2)C(=O)c2ccccc2C3=O)C(C)(C)C)cc1` had an IC50 of 11.4 µM. As to `O=C1CCC(N2C(=O)c3cccc(NCCOCCOCCOCCNC(=O)c4cc5c(o4)C(=O)c4ccccc4C5=O)c3C2=O)C(=O)N1` (stereo not drawn), the IC50 worked out at 2.6 µM. The figure for `O=C1CCC(N2C(=O)c3cccc(OCCCCNC(=O)c4cc5c(o4)C(=O)c4ccccc4C5=O)c3C2=O)C(=O)N1` (stereo not drawn) is 5.7 µM. Regarding `O=C1CCC(N2C(=O)c3cccc(C#CCCCNC(=O)c4cc5c(o4)C(=O)c4ccccc4C5=O)c3C2=O)C(=O)N1` (stereo not drawn), the IC50 was 4.2 µM.

With `CN1C(=O)CCC(N2C(=O)c3cccc(NCCCCCC4CCN(CCNC(=O)c5cc6c(o5)C(=O)c5ccccc5C6=O)CC4)c3C2=O)C1=O` (stereo not drawn), the IC50 was determined as 1.7 µM.

Compound `O=C1CCC(N2C(=O)c3cccc(NCCOCCOCCOCCOCCNC(=O)c4cc5c(o4)C(=O)c4ccccc4C5=O)c3C2=O)C(=O)N1` (stereo not drawn) gave a 50% inhibitory concentration (IC50) of 2.7 µM. For `O=C1CCC(N2C(=O)c3cccc(NCCCCCNC(=O)c4cc5c(o4)C(=O)c4ccccc4C5=O)c3C2=O)C(=O)N1` (stereo not drawn) the value was 4.6 µM; for `O=C1CCC(N2C(=O)c3cccc(NCCNC(=O)c4cc5c(o4)C(=O)c4ccccc4C5=O)c3C2=O)C(=O)N1` (stereo not drawn), 15.3 µM; for `O=C1CCC(N2Cc3c(NCCOCCOCCNC(=O)c4cc5c(o4)C(=O)c4ccccc4C5=O)cccc3C2=O)C(=O)N1` (stereo not drawn), 10.9 µM.

In turn, `O=C1CCC(N2C(=O)c3ccc(NCCOCCOCCNC(=O)c4cc5c(o4)C(=O)c4ccccc4C5=O)cc3C2=O)C(=O)N1` (stereo not drawn) yielded an IC50 of 3.4 µM. The figure for `O=C1CCC(N2C(=O)c3cccc(NCCOCCOCCOCCOCCOCCOCCNC(=O)c4cc5c(o4)C(=O)c4ccccc4C5=O)c3C2=O)C(=O)N1` (stereo not drawn) is 2.5 µM; for `O=C1CCC(N2C(=O)c3cccc(NCCCCCC4CCN(CCNC(=O)c5cc6c(o5)C(=O)c5ccccc5C6=O)CC4)c3C2=O)C(=O)N1` (stereo not drawn) it is 0.9 µM; for `Cc1ncsc1-c1ccc(CNC(=O)[C@@H]2C[C@@H](O)CN2C(=O)[C@@H](NC(=O)COCCNC(=O)c2cc3c(o2)C(=O)c2ccccc2C3=O)C(C)(C)C)cc1` it is > 30 µM.
